This is a sample that favours compounds with a hit; in the whole collection about 2.5% have one here.
PRMT1 inh – inhibitors of human PRMT1; 1.3% of 370,000 active; AID 652257; recombinant PRMT1, activity-based probe fluorescence polarization; inhibition, % at 2.79 µM;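 active = inhibition above about 21% made by adding two undisclosed values, limit read from the data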
ABHD4 inh – inhibits mouse alpha/beta hydrolase domain 4; Q8VD66; purified mABHD4, FP-Rh probe fluorescence polarization; inhibition, % at 8.92 µM; 0.54% of 370,000 active; AID 720543;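 active = inhibition exceeding the mean over every tested compound plus 3 SD, cut at about 30% in these data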;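 also: 0% = plate median of compound wells and 100% = S159A mutant with DMSO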
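Assay system: Wild-type mouse ABHD4 protein | Medium: HEPES pH 7.0 buffer, 150 mM NaCl, 0.01% Pluronic F-127 | Incubation: Enzyme–compound pre-incubation 45 min, then probe 60 min, both 25 °C | Technique: Fluorescence polarization with parallel and perpendicular emission, 525/598 nm | Evaluation: % inhibition of FP-Rh probe binding versus controls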
SIAE primary – inhibitors of human sialic acid acetylesterase SIAE. inhibition, % at 9.66 µM. 0.69% of 370,000 active. SIAE FP-Rh probe binding, fluorescence polarization. Q9HAT2. AID 1053197;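 active = inhibition above a cutoff: mean of compounds within the control limits plus 3 SD of those, cut at about 17% in these data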;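 also: 0% = plate median of compound wells and 100% = probe without SIAE protein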
Target sequence (Q9HAT2 whole entry, looked up): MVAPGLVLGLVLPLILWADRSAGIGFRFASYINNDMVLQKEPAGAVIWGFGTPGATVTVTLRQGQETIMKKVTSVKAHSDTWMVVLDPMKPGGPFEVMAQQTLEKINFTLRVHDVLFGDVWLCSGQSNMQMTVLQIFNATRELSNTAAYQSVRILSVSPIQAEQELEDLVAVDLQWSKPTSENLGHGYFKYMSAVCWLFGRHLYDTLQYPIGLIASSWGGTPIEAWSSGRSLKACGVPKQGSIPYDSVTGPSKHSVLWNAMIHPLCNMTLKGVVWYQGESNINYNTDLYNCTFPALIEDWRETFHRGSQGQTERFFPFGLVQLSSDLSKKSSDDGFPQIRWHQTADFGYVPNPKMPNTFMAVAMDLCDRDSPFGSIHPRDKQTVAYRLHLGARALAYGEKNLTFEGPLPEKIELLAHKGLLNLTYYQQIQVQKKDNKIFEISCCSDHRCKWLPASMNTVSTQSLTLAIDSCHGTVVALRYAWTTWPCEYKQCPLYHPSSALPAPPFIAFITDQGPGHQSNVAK
HTRA1 inhibitor – blocks human HTRA1 serine peptidase; Q92743; recombinant HTRA1, FP-rhodamine activity-based probe, fluorescence polarization; inhibition, % at 5.96 µM; 0.5% of 340,000 active; AID 504803; in the data active = inhibition above about 36%;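 also: 0% = enzyme with DMSO and 100% = wells lacking enzyme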
TCR CD3 inh – human TCR-CD3 binding inhibition; AID 651800; 0.37% of 360,000 active; inhibition, % at 9.4 µM; TAMRA-labeled TCR probe fluorescence, biochemical; in the data active = inhibition above about 19%;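 also: recombinant mutant TCR 2C K166C tagged with TAMRA read by polarization; 0% = receptor in buffer alone and 100% = receptor with positive control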
HTRA1 conf – HTRA1 (human) inhibition, confirmation. shares compounds with HTRA1 inhibitor. recombinant HTRA1, FP-rhodamine activity-based probe, fluorescence polarization. inhibition, % at 5.96 µM. 66% of 1,600 active;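 active = mean inhibition over three repeats above a set limit taken from the earlier primary screen, cut at about 37% in these data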;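 also: 0% = HTRA1 with DMSO and 100% = wells lacking HTRA1; inhibitors block probe binding so polarization drops and inhibition rises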
An asterisk follows results filed as active.

How did Cc1[nH][nH]c(=O)c1C(c1ccc(-c2ccc(Cl)c(Cl)c2)o1)c1c(C)[nH][nH]c1=O do in these assays?
PRMT1 inh: 13; ABHD4 inh: 17; SIAE primary: 21*; HTRA1 inhibitor: 40*; TCR CD3 inh: 1; HTRA1 conf: 37*

How did O=C(/C=C/c1ccc(O)c(O)c1)OCCc1ccccc1 do in these assays?
PRMT1 inh: -2; ABHD4 inh: 16; SIAE primary: -7; HTRA1 inhibitor: 64*; TCR CD3 inh: 3; HTRA1 conf: 71*

Results for Cc1oc2c(CN3CCCC3)c(O)ccc2c(=O)c1-c1ccc(Br)cc1 ?
PRMT1 inh: 0; ABHD4 inh: 7; SIAE primary: -3; HTRA1 inhibitor: -5; TCR CD3 inh: -2

How did CCc1cccc(CC)c1NC(=S)NCCc1ccc(O)c(O)c1 do in these assays?
PRMT1 inh: 6; ABHD4 inh: 11; SIAE primary: 4; HTRA1 inhibitor: 67*; TCR CD3 inh: -3; HTRA1 conf: 78*

What do the screens show for `O=C(N/N=C/c1ccc([N+](=O)[O-])s1)c1cccc(Br)c1`?
PRMT1 inh: -2; ABHD4 inh: 12; SIAE primary: -2; HTRA1 inhibitor: 45*; TCR CD3 inh: 4; HTRA1 conf: 46*

What do the screens show for `COC(=O)[C@]12C[C@H](CC(=O)NCC3CCCCC3)C(=O)N(CCc3ccc(OC)c(OC)c3)C1=C[C@H](COCc1ccccc1)O[C@@H]2C`?
PRMT1 inh: -2; ABHD4 inh: -4; SIAE primary: 12

Results for COc1ccccc1C(=O)NNC(=S)NC(=O)c1cccs1 ?
PRMT1 inh: 4; ABHD4 inh: -10; SIAE primary: -1; HTRA1 inhibitor: 15; TCR CD3 inh: 8

Results for Cc1ccccc1N=Nc1ccc(O)c2ncccc12 ?
PRMT1 inh: 2; ABHD4 inh: 14; SIAE primary: 10; HTRA1 inhibitor: 37*; TCR CD3 inh: 5; HTRA1 conf: 65*

How did CCOC(=O)c1sc2nc(CC(=O)OC)nc(NCC(=O)OC)c2c1C do in these assays?
PRMT1 inh: 3; ABHD4 inh: 0; SIAE primary: -5; HTRA1 inhibitor: 0; TCR CD3 inh: 1

What do the screens show for `COC(=O)C1=CN(Cc2ccccc2)C=C(C(=O)OC)C1c1ccc(OC)c(OC)c1`?
PRMT1 inh: -2; ABHD4 inh: 4; SIAE primary: -3; HTRA1 inhibitor: 14; TCR CD3 inh: 6

What do the screens show for `CC(COc1cccc(F)c1)CN1CCC(C(O)(c2ccccc2)c2ccccc2)CC1` (stereo unspecified)?
PRMT1 inh: -5; ABHD4 inh: 1; SIAE primary: 4

How did CCc1ccc(C(=O)NNc2ccc(F)cc2F)cc1 do in these assays?
PRMT1 inh: 4; ABHD4 inh: 5; SIAE primary: -2; HTRA1 inhibitor: -2; TCR CD3 inh: -3

What do the screens show for `Cc1ccc(S(=O)(=O)N2CCC3(CC2)OCCN3S(=O)(=O)c2cccs2)cc1`?
PRMT1 inh: 2; ABHD4 inh: -1; SIAE primary: -8; HTRA1 inhibitor: -8; TCR CD3 inh: 12

How did O=C1CCC/C(=N/Nc2ccc(Cl)cc2)C1 do in these assays?
PRMT1 inh: 2; ABHD4 inh: 18; SIAE primary: 6; HTRA1 inhibitor: 37*; TCR CD3 inh: 2; HTRA1 conf: 42*

How did Cc1oc2c(O)c(O)ccc2c(=O)c1-c1cnn(-c2ccccc2)c1 do in these assays?
PRMT1 inh: 26*; ABHD4 inh: 22; SIAE primary: 5; HTRA1 inhibitor: 61*; TCR CD3 inh: 10; HTRA1 conf: 92*

Results for C=C(C)/C=C1/CN(Cc2ccc3c(c2)OCO3)C(=N)N1C(=O)OCc1ccccc1 ?
PRMT1 inh: 6; ABHD4 inh: -6; SIAE primary: 7

How did CN1C(=O)CSC1=Nc1ccc(Br)cc1 do in these assays?
PRMT1 inh: -3; ABHD4 inh: 1; SIAE primary: 2; HTRA1 inhibitor: 1; TCR CD3 inh: 0

Results for CCc1ccc(CNc2ccc(O)cc2)cc1 ?
HTRA1 inhibitor: 73*; HTRA1 conf: 52*

Results for COCc1cc(=O)n2[nH]c(-c3ccco3)cc2n1 ?
PRMT1 inh: 3; ABHD4 inh: 7; SIAE primary: -7; HTRA1 inhibitor: 6; TCR CD3 inh: -4

What do the screens show for `Cc1ccccc1NC(=O)CSc1nnc(-c2ccco2)c(-c2ccco2)n1`?
HTRA1 inhibitor: 43*; HTRA1 conf: 16

Results for COc1ccc(N=Nc2ccc(O)c3ncccc23)cc1 ?
PRMT1 inh: 3; ABHD4 inh: 14; SIAE primary: 8; HTRA1 inhibitor: 44*; TCR CD3 inh: -1; HTRA1 conf: 63*

How did CN(C)c1ccc(C=c2c3ccccc3n3c2c2c([n+]3C)CCCC2)cc1 do in these assays?
PRMT1 inh: 4; ABHD4 inh: 8; SIAE primary: -4; HTRA1 inhibitor: 53*; TCR CD3 inh: -8; HTRA1 conf: 55*

How did O=C(NC(=S)NNC(=O)c1ccccc1O)c1cccs1 do in these assays?
PRMT1 inh: -2; ABHD4 inh: 12; SIAE primary: 16; HTRA1 inhibitor: 56*; TCR CD3 inh: 19; HTRA1 conf: 54*

Results for O[C@H](COc1ccccc1)CN1CCC(C(O)(c2ccccc2)c2ccccc2)CC1 ?
PRMT1 inh: -4; ABHD4 inh: 1; SIAE primary: -6

Results for CCOC(=O)[C@]12CCCC3=C1N(CCC3)C(=O)[C@@H](CC(=O)N1CCN(C(=O)c3ccco3)CC1)C2 ?
PRMT1 inh: 0; ABHD4 inh: -3; SIAE primary: 0

How did Cc1nc(N)sc1N=Nc1ccccc1C(F)(F)F do in these assays?
PRMT1 inh: 1; ABHD4 inh: 9; SIAE primary: -2; HTRA1 inhibitor: 40*; TCR CD3 inh: -2; HTRA1 conf: 30

How did O=C1C=CC(=O)C(CNc2ccc(C(=O)OCc3ccccc3)cc2)=C1 do in these assays?
PRMT1 inh: 11; ABHD4 inh: 36*; SIAE primary: 6; HTRA1 inhibitor: 42*; TCR CD3 inh: 10; HTRA1 conf: 18

What do the screens show for `COC(=O)CCC(=O)OC1(C)C(=O)C2=CN(Cc3ccccc3)C(c3ccc(OC)cc3)=CC2=C(Br)C1=O` (stereo unspecified)?
PRMT1 inh: 6; ABHD4 inh: 14; SIAE primary: 1; HTRA1 inhibitor: 60*; TCR CD3 inh: -6; HTRA1 conf: 63*

How did O=S(=O)(O)c1ccc(O)c2cc(Nc3ccccc3)ccc12 do in these assays?
PRMT1 inh: 43*; ABHD4 inh: 78*; SIAE primary: 55*; HTRA1 inhibitor: 67*; TCR CD3 inh: 44*; HTRA1 conf: 44*

What do the screens show for `O=C1CC(SCCc2nc3ccccc3[nH]2)C(=O)N1c1ccc(F)cc1` (stereo unspecified)?
PRMT1 inh: 19; ABHD4 inh: -2; SIAE primary: -2; HTRA1 inhibitor: 2; TCR CD3 inh: 0

How did CC(=O)c1cc(NC(=O)c2ccc(C)cc2)c(=O)oc1/C=C/N(C)C do in these assays?
PRMT1 inh: 4; ABHD4 inh: 5; SIAE primary: 3; HTRA1 inhibitor: -2; TCR CD3 inh: 11

High-throughput results: PubChem BioAssay, The Scripps Research Institute Molecular Screening Center
